Results on 5 molecules are retold here after ChEMBL document CHEMBL1150057, “Bioactive ergost-5-ene-3 beta, 7 alpha-diol derivatives from Pseudobersama mossambicensis” (J Nat Prod, 1992).

The test system of assay [1] is Saccharomyces cerevisiae. As to the kind of experiment: DNA damaging activity against RS188N rad DNA repair gene expressing wild type Saccharomyces cerevisiae assessed as drug level required to produce 12 mm zone of inhibition after 48 hrs. The format is functional. The method, boiled down:
(§1)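 Yeast agar-well diffusion: strain plated on YPD agar (7 mm layer); 6 mm wells cut with cork borer; sample dissolved in DMSO-MeOH (1:1), 100 μl per well. Plates read after 48 h at 30°. IC12 = concentration (μg/ml) giving a 12 mm inhibition zone, taken from dose-response curves by linear regression (log dose as Y, zone size as X).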

For assay [2], the system named is Saccharomyces cerevisiae. The assay is described as follows: DNA damaging activity against RS322YK rad52 DNA repair gene deficient Saccharomyces cerevisiae mutant assessed as drug level required to produce 12 mm zone of inhibition after 48 hrs. The format is functional. Summed up:
as §1

Assay [3] has as its system Saccharomyces cerevisiae. The assay is described as follows: DNA damaging activity against RS167N rad6 DNA repair gene deficient Saccharomyces cerevisiae mutant assessed as drug level required to produce 12 mm zone of inhibition after 48 hrs. The format is functional. Summed up: as §1
In the next assay the test system is P388. The assay is described as follows: Cytotoxicity against mouse P388 cells. The format is functional, cell-based.

Some results are limits rather than exact numbers.

For `CC(C)C(O)(CO)CC[C@@H](C)[C@H]1CC[C@H]2[C@@H]3[C@H](O)C=C4C[C@@H](O)CC[C@]4(C)[C@H]3CC[C@]12C` (stereo partly drawn), the IC12 in the assay on Saccharomyces cerevisiae [1] is above 100 µg/mL; in the assay on Saccharomyces cerevisiae [2], 1 µg/mL.

In the case of `C=C(CC[C@@H](C)[C@H]1CC[C@H]2[C@@H]3[C@H](O)C=C4C[C@@H](O)CC[C@]4(C)[C@H]3CC[C@]12C)C(C)C`, the IC12 was 12 µg/mL in the assay on Saccharomyces cerevisiae [3], above 1500 µg/mL in the assay on Saccharomyces cerevisiae [1] and 8 µg/mL in the assay on Saccharomyces cerevisiae [2]. In the assay on P388, this molecule had an IC50 of 4.3 µM.

Take `CC(C)C1(CC[C@@H](C)[C@H]2CC[C@H]3[C@@H]4[C@H](O)C=C5C[C@@H](O)CC[C@]5(C)[C@H]4CC[C@]23C)CO1` (stereo partly drawn): the IC12 was 6 µg/mL in the assay with Saccharomyces cerevisiae [3], above 50 µg/mL with Saccharomyces cerevisiae [1] and 0.4 µg/mL in the assay with Saccharomyces cerevisiae [2].

Consider `CC[C@@]1(O)C(=O)OCc2c1cc1n(c2=O)Cc2cc3ccccc3nc2-1` [CAMPTOTHECIN], for which the IC12 in the assay with Saccharomyces cerevisiae [3] stood at 8.7 µg/mL; with Saccharomyces cerevisiae [2] it was 0.6 µg/mL.

Take `COC1=C(N)C(=O)c2nc(-c3nc(C(=O)O)c(C)c(-c4ccc(OC)c(OC)c4O)c3N)ccc2C1=O` [STREPTONIGRIN]: the IC12 with Saccharomyces cerevisiae [3] stood at 2.4 µg/mL; in the assay on Saccharomyces cerevisiae [2], 0.4 µg/mL.

As a reminder, the IC50 is the point on the concentration scale where inhibition reaches its midpoint. A low value points to greater potency.
